The values that follow come from ChEMBL document CHEMBL5029186, “Searching for New Microbiome-Targeted Therapeutics through a Drug Repurposing Approach” (J Med Chem, 2021).

Data set [1] in a line: Drug metabolism in mini gut model assessed as metabolite formation by LC-MS/MS analysis. It is filed as ADME, tissue-based. The gist of the method:
(§1)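 Anaerobic mini gut model: stool homogenized in pre-reduced mGAM (10 mL/g), settled 5 min, 50 μL slurry into 450 μL mGAM; compound 20 μM in DMSO (final DMSO 0.22%); 37 °C, 5% H₂/10% CO₂/85% N₂, up to 24 h; donor 1; triplicate. Supernatant acetonitrile-precipitated (1:3), LC–MS at 45 °C, 0.45 mL/min; metabolites analysed versus feces-free reference incubation in mGAM.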

Data set [2] is described as follows: Drug metabolism in human gut microbes assessed as metabolite formation by LC-MS/MS analysis. It is filed as ADME. The procedure, abridged: as §1
Data set [3] can be described thus: Stability of compound in mini gut model at 24 hrs by LC-MS analysis. It is filed as ADME, tissue-based. The gist of the method:
(§2)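 Compound 20 μM (DMSO vehicle, final 0.22%) incubated anaerobically at 37 °C in mGAM inoculated with donor 1 fecal slurry (1:10 slurry, 50 μL into 450 μL) and in bacteria-free mGAM as reference, up to 24 h, triplicate. Samples mixed with 3 volumes cold acetonitrile, centrifuged 21,100g 15 min 4 °C; supernatant analysed by LC–MS (45 °C, 0.45 mL/min) for remaining parent drug.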

Data set [4] in a line: Stability of compound in mini gut model assessed as half life by LC-MS analysis. It is filed as ADME, tissue-based. The procedure, abridged:
as §2

The nature of data set [5]: Stability in human gut microbes assessed as half life by LC-MS analysis. The data set is classed as ADME. The procedure, abridged: as §2

With `Cl.Oc1noc2c1CCNC2`, the Drug metabolism entry in data set [1] and in data set [2] was “Metabolite_Notdetected” each time. For the same compound, the Stability result in data set [3] is “Unstable”.

Broadly, the half-life is the time in which the quantity being followed falls by half. Consider `CCCCNc1ccc(C(=O)OCCOCCOCCOCCOCCOCCOCCOCCOCCOC)cc1` [BENZONATATE], for which the half-life in data set [4] and in data set [5] was over 48 h throughout. The Drug metabolism entry in data set [1] and in data set [2] was “Metabolite_Notdetected” throughout.

As to `O=C([O-])[C@H]1/C(=C/CO)O[C@@H]2CC(=O)N21.[K+]` [CLAVULANATE POTASSIUM], the Drug metabolism entry in data set [1] and in data set [2] was “Metabolite_Notdetected” each time. For the same compound, the Stability result in data set [3] is reported as “Unstable”.

For the compound `CCN(CC)C(=O)/C(C#N)=C/c1cc(O)c(O)c([N+](=O)[O-])c1` [ENTACAPONE], the Drug metabolism entry in data set [1] was “Metabolite_Notdetected”; in data set [2] it was “Metabolite_Detected”.

For `NS(=O)(=O)c1cc2c(cc1Cl)NCNS2(=O)=O` [HYDROCHLOROTHIAZIDE], the half-life in data set [4] and in data set [5] was over 48 h each time. Moreover, the Drug metabolism result in data set [1] and in data set [2] was “Metabolite_Notdetected” each time.

For `COC1=C(OC)C(=O)C(CCCCCCCCCCO)=C(C)C1=O` [IDEBENONE], the Drug metabolism result in data set [1] is “Metabolite_Notdetected”; in data set [2] it was “Metabolite_Detected”.

Take `N[C@@H](Cc1ccc(O)c(O)c1)C(=O)O` [LEVODOPA]: the half-life in data set [4] and in data set [5] was 30 h in each case. Besides, the values for the Drug metabolism result in data set [1] and in data set [2] were “Metabolite_Notdetected” and “Metabolite_Detected”, respectively.

In the case of `O=S(=O)([O-])CCS.[Na+]` [MESNA], the Drug metabolism entry in data set [1] and in data set [2] was “Metabolite_Detected” throughout. The Stability result in data set [3] was “Unstable”.

With `C1N2CN3CN1CN(C2)C3` [METHENAMINE], the half-life in data set [4] and in data set [5] was 10 h each time. The Drug metabolism entry in data set [1] is “Metabolite_Notdetected”; in data set [2], “Metabolite_Detected”.

As to `CCCc1nc(C(C)(C)O)c(C(=O)OCc2oc(=O)oc2C)n1Cc1ccc(-c2ccccc2-c2nnn[nH]2)cc1` [OLMESARTAN MEDOXOMIL], the Drug metabolism result in data set [1] and in data set [2] was “Metabolite_Detected” in each case. Moreover, the Stability entry in data set [3] is listed as “Unstable”.
